≈ marks a conversion by molar mass, not a printed value. Calls of active or inactive are those of the source. The calls are words filed in the database; no cut-off is given here.
Key:
HUVEC [1] = test: Antiangiogenic activity in HUVEC assessed as reduction of cord length at 0.001 ug/ml after 24 hrs by matrigel assay relative to control; assay type: functional; details: Homo sapiens
Procedure, shortened: (§1)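 Commercial HUVECs grown in EGM-2 were seeded at 2 × 10⁵ cells/mL onto Matrigel, which had been polymerized 15 min at rt and then 30 min at 37 °C, per NCI DTP protocol. Compound was added and cells were incubated 24 h, then imaged by inverted microscopy. Cord length and junction number were scored against untreated control on a scale from − (none) to +++ (same as control), with ++ = 50% of control.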

HUVEC [2] = test: Antiangiogenic activity in HUVEC assessed as reduction of cord length at 0.1 ug/ml after 24 hrs by matrigel assay relative to control; assay type: functional, cell-based; details: Homo sapiens; procedure, shortened: as §1
HUVEC [3] = test: Antiangiogenic activity in HUVEC assessed as reduction of cord length at 1 ug/ml after 24 hrs by matrigel assay relative to control; assay type: functional, cell-based; details: Homo sapiens; procedure, shortened: as §1
HUVEC [4] = test: Antiangiogenic activity in HUVEC assessed as reduction of number of junctions at 0.001 ug/ml after 24 hrs by matrigel assay relative to control; assay type: functional; details: Homo sapiens; procedure, shortened: as §1
HUVEC [5] = test: Antiangiogenic activity in HUVEC assessed as reduction of number of junctions at 0.1 ug/ml after 24 hrs by matrigel assay relative to control; assay type: functional, cell-based; details: Homo sapiens; procedure, shortened: as §1
HUVEC [6] = test: Antiangiogenic activity in HUVEC assessed as reduction of number of junctions at 1 ug/ml after 24 hrs by matrigel assay relative to control; assay type: functional, cell-based; details: Homo sapiens; procedure, shortened: as §1
P388 = test: Growth inhibition of mouse P388 cells after 48 hrs by Z1 Beckman/Coulter particle counter analysis; assay type: functional; details: P388, 48 h, read-out: ED50 (the source's name)
Procedure, shortened: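 Mouse P388 leukemia cells were incubated 24 h in 10% horse serum/Fisher medium, then exposed 48 h to serial compound dilutions. ED50 was calculated from cell counts on a Coulter Z1 particle counter.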

BXPC-3 = test: Growth inhibition of human BxPC3 cells after 48 hrs by sulforhodamine B assay; assay type: functional; details: BXPC-3, 48 h
Procedure, shortened: (§2)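 NCI sulforhodamine B assay. Cells were seeded in 5% FBS/RPMI-1640 and incubated 24 h. Serial compound dilutions were then added for 48 h. Cells were fixed with trichloroacetic acid, stained with SRB and read by microplate reader. GI50 is the concentration giving 50% reduction in net protein increase, calculated from optical density data.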

SF-268 = test: Growth inhibition of human SF268 cells after 48 hrs by sulforhodamine B assay; assay type: functional; details: SF-268, 48 h; procedure, shortened: as §2
NCI-H460 = test: Growth inhibition of human NCI-H460 cells after 48 hrs by sulforhodamine B assay; assay type: functional; details: NCI-H460, 48 h; procedure, shortened: as §2
KM-20L2 = test: Growth inhibition of human KM20L2 cells after 48 hrs by sulforhodamine B assay; assay type: functional; details: KM-20L2, 48 h; procedure, shortened: as §2
DU-145 = test: Growth inhibition of human DU145 cells after 48 hrs by sulforhodamine B assay; assay type: functional; details: DU-145, 48 h; procedure, shortened: as §2
[7] = Displacement of [3H]colchicine from tubulin at 1 uM after 10 mins
Procedure, shortened: (§3)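 [³H]colchicine binding: 1.0 μM tubulin with 5.0 μM [³H]colchicine and compound, incubated 10 min at 37 °C. The tubulin–colchicine complex was separated from unbound label by retention on DEAE-cellulose filters. Result is inhibition of radiolabel binding.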

Micrococcus luteus [8] = test: Antibacterial activity against Micrococcus luteus assessed per disc; assay type: functional
Neisseria gonorrhoeae [9] = test: Antibacterial activity against Neisseria gonorrhoeae assessed per disc; assay type: functional
[10] = Displacement of [3H]colchicine from tubulin at 5 uM after 10 mins
Procedure, shortened: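 Purified tubulin 1.0 μM incubated with 5.0 μM [³H]colchicine and test compound for 10 min at 37 °C. Tubulin–colchicine complex retained on DEAE-cellulose filters to separate it from unbound label. Read-out is the percent inhibition of radiolabel binding.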

[11] = Solubility of the compound in water; assay type: physicochemical; details: buffer
Procedure, shortened: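 Solubility expressed as amount dissolving in 1 mL H₂O at 25 °C.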

MCF7 = test: Growth inhibition of human MCF7 cells after 48 hrs by sulforhodamine B assay; assay type: functional; details: MCF7, 48 h; procedure, shortened: as §2
SK-N-SH = test: Growth inhibition of human SK-N-SH cells after 48 hrs by sulforhodamine B assay; assay type: functional; procedure, shortened: as §2
SK-N-AS = test: Growth inhibition of human SK-N-AS cells after 48 hrs by sulforhodamine B assay; assay type: functional; procedure, shortened: as §2
IMR-32 = test: Growth inhibition of human IMR32 cells after 48 hrs by sulforhodamine B assay; assay type: functional; details: IMR-32, 48 h; procedure, shortened: as §2
[12] = Growth inhibition of human KAT4 cells after 48 hrs by sulforhodamine B assay; assay type: functional; details: KAT-4, 48 h
SW-1736 = test: Growth inhibition of human SW1736 cells after 48 hrs by sulforhodamine B assay; assay type: functional; details: SW-1736, 48 h
HUVEC [13] = test: Antiangiogenic activity in HUVEC assessed as cell growth inhibition after 48 hrs by sulforhodamine B assay; assay type: functional, cell-based; details: Homo sapiens
Procedure, shortened: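 HUVECs were grown in EGM-2 medium and tested with the standard SRB growth assay following NCI Developmental Therapeutics Program Matrigel antiangiogenesis protocols. IC50 (concentration causing 50% inhibition) was calculated from plotted data.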

HUVEC [14] = test: Antiangiogenic activity in HUVEC assessed as reduction of cord length at 0.01 ug/ml after 24 hrs by matrigel assay relative to control; assay type: functional, Homo sapiens; set-up: scale not given: the % may be the effect or the level left; procedure, shortened: as §1
HUVEC [15] = test: Antiangiogenic activity in HUVEC assessed as reduction of number of junctions at 0.01 ug/ml after 24 hrs by matrigel assay relative to control; assay type: functional, Homo sapiens; set-up: scale not given: the % may be the effect or the level left; procedure, shortened: as §1
HUVEC [16] = test: Antiangiogenic activity in HUVEC assessed as cell growth at 0.01 ug/ml after 24 hrs by sulforhodamine B assay relative to control; assay type: functional, Homo sapiens
HUVEC [17] = test: Antiangiogenic activity in HUVEC assessed as cell growth at 0.001 ug/ml after 24 hrs by sulforhodamine B assay relative to control; assay type: functional, Homo sapiens; details: Homo sapiens, HUVEC, 24 h; read-out: Activity
HUVEC [18] = test: Antiangiogenic activity in HUVEC assessed as cell growth at 0.0001 ug/ml after 24 hrs by sulforhodamine B assay relative to control; assay type: functional, Homo sapiens; details: Homo sapiens, HUVEC, 24 h; read-out: Activity
HUVEC [19] = test: Antiangiogenic activity in HUVEC assessed as cell growth at 0.1 ug/ml after 24 hrs by sulforhodamine B assay relative to control; assay type: functional, Homo sapiens
Neisseria gonorrhoeae [20] = test: Antibacterial activity against Neisseria gonorrhoeae ATCC 49226 by broth microdilution method; assay type: functional
Procedure, shortened: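 Broth microdilution followed NCCLS standard methods. Compounds were reconstituted in sterile DMSO and diluted in the appropriate medium immediately before testing. MIC was taken as the lowest concentration giving no visible growth (optically clear). Assays were repeated on separate days.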

HUVEC [21] = test: Antiangiogenic activity in HUVEC assessed as reduction of cord length at 0.0001 ug/ml after 24 hrs by matrigel assay relative to control; assay type: functional, Homo sapiens; set-up: scale not given: the % may be the effect or the level left
Procedure, shortened: (§4)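 Matrigel was polymerised in wells (15 min rt, then 30 min 37 °C). HUVECs (2 × 10⁵ cells/mL) were added with compound and incubated 24 h, then imaged by inverted microscope. Cord length and junction number were scored semi-quantitatively versus untreated control (− none to +++ same as control).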

HUVEC [22] = test: Antiangiogenic activity in HUVEC assessed as reduction of number of junctions at 0.0001 ug/ml after 24 hrs by matrigel assay relative to control; assay type: functional, Homo sapiens; set-up: scale not given: the % may be the effect or the level left; procedure, shortened: as §4
HUVEC [23] = test: Antiangiogenic activity in HUVEC assessed as cell growth at 0.00001 ug/ml after 24 hrs by sulforhodamine B assay relative to control; assay type: functional; details: Homo sapiens, read-out: Activity
[24] = Inhibition of purified tubulin assembly after 20 mins
Procedure, shortened: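 Purified tubulin at 10 μM in 0.8 M monosodium glutamate (pH 6.6), 0.4 mM GTP and 4% (v/v) DMSO, with varying compound concentrations. Extent of assembly was measured after 20 min at 30 °C.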

[25] = Displacement of [3H]colchicine from tubulin at 10 uM after 10 mins; procedure, shortened: as §3
Micrococcus luteus [26] = test: Antibacterial activity against Micrococcus luteus Presque Isle 456 by broth microdilution method; assay type: functional
Procedure, shortened: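 Broth microdilution per NCCLS bacterial (M7-A5) and yeast standards. Compounds were reconstituted in sterile DMSO and diluted in the appropriate medium just before testing. MIC is the lowest concentration giving complete inhibition of visible growth (optically clear). Assays were repeated on separate days.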

Cryptococcus neoformans = test: Antifungal activity against Cryptococcus neoformans ATCC 90112 by broth microdilution method

COc1ccc(/C=C\c2cc(I)c(OC)c(I)c2)cc1OP(=O)(O)O
Activity (HUVEC [1]): inactive | Activity (HUVEC [2]): Active | Activity (HUVEC [3]): Active | Activity (HUVEC [4]): inactive | Activity (HUVEC [5]): Active | Activity (HUVEC [6]): Active

COc1ccc(/C=C\c2cc(OC)c(OC)c(OC)c2)cc1O [COMBRETASTATIN A4]
EC50 (P388): 0.3 ng/mL (≈ 0.948 nM) | GI50 (BXPC-3): 390 ng/mL (≈ 1230 nM) | GI50 (SF-268): < 1 ng/mL | GI50 (NCI-H460): 0.6 ng/mL (≈ 1.9 nM) | GI50 (KM-20L2): 61 ng/mL (≈ 193 nM) | GI50 (DU-145): 0.8 ng/mL (≈ 2.53 nM) | inhibition [7]: 81% | MIC (Micrococcus luteus [8]): 25 µg | MIC (Neisseria gonorrhoeae [9]): 25 µg | inhibition [10]: 95%

COc1ccc(/C=C\c2cc(I)c(OC)c(I)c2)cc1OP(=O)([O-])[O-].[K+].[K+]
solubility [11]: 22 mg/mL | EC50 (P388): 3.4 ng/mL | GI50 (BXPC-3): 440 ng/mL | GI50 (MCF7): 50 ng/mL | GI50 (SF-268): 53 ng/mL | GI50 (NCI-H460): 46 ng/mL | GI50 (DU-145): 28 ng/mL | GI50 (SK-N-SH): 7.5 ng/mL | GI50 (SK-N-AS): 2 ng/mL | GI50 (IMR-32): 81 ng/mL | GI50 [12]: 380 ng/mL | GI50 (SW-1736): > 10000 ng/mL | IC50 (HUVEC [13]): 4.9 ng/mL | Activity (HUVEC [14]): 75% | Activity (HUVEC [15]): 75% | Activity (HUVEC [16]): 33% | growth at 0.001 µg/mL (HUVEC [17]): 88% | growth at 0.0001 µg/mL (HUVEC [18]): 96% | Activity (HUVEC [19]): 15% | MIC (Neisseria gonorrhoeae [20]): < 500 ng/mL

COc1ccc(/C=C\c2cc(I)c(OC)c(OC)c2)cc1O [IODOCOMBSTATIN]
EC50 (P388): 2 ng/mL (≈ 4.85 nM) | GI50 (BXPC-3): 48 ng/mL (≈ 116 nM) | GI50 (MCF7): 0.22 ng/mL (≈ 0.534 nM) | GI50 (SF-268): 0.18 ng/mL (≈ 0.437 nM) | GI50 (NCI-H460): 0.29 ng/mL (≈ 0.704 nM) | GI50 (KM-20L2): 328 ng/mL (≈ 796 nM) | GI50 (DU-145): 0.18 ng/mL (≈ 0.437 nM) | GI50 [12]: 89 ng/mL (≈ 216 nM) | GI50 (SW-1736): 2200 ng/mL (≈ 5340 nM) | IC50 (HUVEC [13]): 0.04 ng/mL (≈ 0.097 nM) | Activity (HUVEC [14]; Homo sapiens): Active | Activity (HUVEC [1]): Active | Activity (HUVEC [21]): 75% | Activity (HUVEC [15]; Homo sapiens): Active | Activity (HUVEC [4]): Active | Activity (HUVEC [22]): 75% | growth at 0.01 µg/mL (HUVEC [16]; Homo sapiens, HUVEC, 24 h, read-out: Activity): 14% | growth at 0.001 µg/mL (HUVEC [17]): 14% | growth at 0.0001 µg/mL (HUVEC [18]): 18% | growth at 10 pg/mL (HUVEC [23]): 90% | IC50 [24]: 2500 nM | inhibition [7]: 78% | inhibition [25]: 100% | MIC (Micrococcus luteus [26]): 2000 ng/mL (≈ 4850 nM) | MIC (Cryptococcus neoformans): 64000 ng/mL (≈ 155000 nM)

From ChEMBL document CHEMBL2021780, “Antineoplastic agents. 548. Synthesis of iodo- and diiodocombstatin phosphate prodrugs” (J Nat Prod, 2012)
